Assay results published in ChEMBL document CHEMBL5678817, “FTBMT, a Novel and Selective GPR52 Agonist, Demonstrates Antipsychotic-Like and Procognitive Effects in Rodents, Revealing a Potential Therapeutic Agent for Schizophrenia” (J Pharmacol Exp Ther, 2017).
The source made the active and inactive calls. The rule behind the calls is not given here.

What was measured:
[1] = target: Neuromedin-K receptor (Homo sapiens) (UniProt P29371); assay: Inhibition of Tachykinin NK3 receptor (unknown origin) at 10 uM relative to control
How it was run: (§1)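 Binding and enzyme panel run by an outside contractor against receptors, ion channels and enzymes. Each assay used a single 10 μM test concentration, and results are expressed as percent inhibition. A negative value means stimulation of receptor activity or activation of enzyme activity.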

[2] = target: 5-hydroxytryptamine receptor 4 (Homo sapiens) (UniProt Q13639); assay: Inhibition of Serotonin 5-HT4 receptor (unknown origin) at 10 uM relative to control
How it was run: (§2)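 Part of a 98-target external biochemical selectivity panel that used radioligand/receptor binding-type assays. Compound tested once at 10 µM. Results are reported as % inhibition versus control; negative values mean stimulation of receptor activity.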

[3] = target: G protein-coupled receptor 52 (Rattus norvegicus, UniProt A0A8I5ZQK1); assay: Agonist activity at GPR52 in rat Striatal neuron assessed as increase in intracellular cAMP level […] by Alphascreen assay; format: cell-based
Mus musculus [4] = assay: Antipsychotic activity in wild type mouse assessed as increase in phosphorylated CREB level in striatum at 30 mg/kg, po incubated for 60 mins by ELISA analysis; format: functional, organism-based
[5] = target: Coagulation factor X (Homo sapiens) (UniProt P00742); assay: Inhibition of factor Xa (unknown origin) at 10 uM relative to control; how it was run: as §1
Mus musculus [6] = assay: Pro-cognitive activity in C57BL/6N mouse assessed as increase in Egr-2 gene expression in hippocampus at 3 to 30 mg/kg, po […]; format: functional, organism-based; details: dose 3-30 mg/kg
[7] = target: MAO-B (amine oxidase [flavin-containing] B) (Homo sapiens, UniProt P27338); assay: Inhibition of MAO-B (unknown origin) at 10 uM relative to control
How it was run: (§3)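 Enzyme activity assays from the same 98-target biochemical panel. Single test concentration of 10 µM. Read-out is % inhibition of enzyme activity relative to control; negative percentages indicate activation of the enzyme.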

Homo sapiens [8] = species: Homo sapiens; assay: Inhibition of KATP (unknown origin) at 10 uM relative to control; how it was run: as §2
[9] = target: G-protein coupled receptor 52 (Mus musculus) (UniProt P0C5J4); assay: […] agonist activity at GPR52 in ICR mouse assessed as increase in DARPP-32 phosphorylation at thr34 residue upto 1 uM incubated for 5 mins; format: functional
How it was run: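 Acute 500 μm coronal NAc slices from male ICR mice (8–10 weeks) recovered 60 min at 30 °C in oxygenated Krebs-HCO3 pH 7.4 (adenosine deaminase for first 30 min). Exposed 5 min to 0.01–1 μM, frozen, denatured in 1% SDS with 50 mM NaF. Phospho-Thr34 and total DARPP32 quantified by Western blot densitometry; n = 9.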

[10] = target: Nitric oxide synthase, inducible (Homo sapiens) (UniProt P35228); assay: Inhibition of iNOS (unknown origin) at 10 uM relative to control; how it was run: as §1
[11] = target: Beta-2 adrenergic receptor (Homo sapiens) (UniProt P07550); assay: Inhibition of Adrenergic beta2 receptor (unknown origin) at 10 uM relative to control
How it was run: (§4)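 Single-point screen at 10 μM across receptor, ion channel and enzyme binding or activity assays. Expressed as percent inhibition versus control; negative values denote stimulation.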

[12] = target: Serotonin 3 (5-HT3) receptor (Homo sapiens) (UniProt P46098+A5X5Y0+O95264+Q70Z44+Q8WXA8); assay: Inhibition of Serotonin 5-HT3 receptor (unknown origin) at 10 uM relative to control; format: protein-complex assay; how it was run: as §2
[13] = target: D(2) dopamine receptor (Homo sapiens) (UniProt P14416); assay: Inhibition of Dopamine D2 receptor (unknown origin) at 10 uM relative to control; how it was run: as §2
[14] = target: D(3) dopamine receptor (Homo sapiens) (UniProt P35462); assay: Inhibition of Dopamine D3 receptor (unknown origin) at 10 uM relative to control; how it was run: as §2
[15] = target: cAMP-dependent protein kinase (PKA) (Homo sapiens) (UniProt P22694+P17612+P22612); assay: Inhibition of Protein kinase A (unknown origin) at 10 uM relative to control; format: protein assay; how it was run: as §3
[16] = target: Growth hormone secretagogue receptor type 1 (Homo sapiens) (UniProt Q92847); assay: Inhibition of Growth hormone secretagogue receptor (unknown origin) at 10 uM relative to control; how it was run: as §2
[17] = target: MAO-A (amine oxidase [flavin-containing] A) (Homo sapiens, UniProt P21397); assay: Inhibition of MAO-A (unknown origin) at 10 uM relative to control; how it was run: as §3
[18] = target: Small conductance calcium-activated potassium channel protein 2 (Homo sapiens) (UniProt Q9H2S1); assay: Inhibition of SKCA2 (unknown origin) at 10 uM relative to control; how it was run: as §2
[19] = target: Phosphodiesterase 4 (Homo sapiens) (UniProt P27815+Q08499+Q07343+Q08493); assay: Inhibition of PDE4 (unknown origin) at 10 uM relative to control; format: protein assay; how it was run: as §3
[20] = target: Histamine H2 receptor (Homo sapiens) (UniProt P25021); assay: Inhibition of Histamine H2 receptor (unknown origin) at 10 uM relative to control; how it was run: as §2
[21] = target: Rho-associated protein kinase 1 (Homo sapiens) (UniProt Q13464); assay: Inhibition of ROCK1 (unknown origin) at 10 uM relative to control; how it was run: as §3
[22] = target: Nitric oxide synthase 1 (Homo sapiens) (UniProt P29475); assay: Inhibition of nNOS (unknown origin) at 10 uM relative to control; how it was run: as §1
Mus musculus [23] = assay: Antipsychotic activity in C57BL/6N mouse assessed as increase in c-fos positive cells in dorsolateral striatum at 30 mg/kg, po measured for 2 hrs by immunohistochemistry analysis; format: functional, organism-based
Rattus norvegicus = assay: Pro-cognitive activity in Long-Evans rat assessed as discrimination index at 3 to 10 mg/kg, po measured after 3 mins by NORT test; format: functional, organism-based; details: dose 3-10 mg/kg
How it was run: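 Male Long-Evans rats (7 weeks) were habituated to a 40 × 40 × 50 cm box for 10 min. The acquisition trial was 3 min with two identical objects. Oral dosing at 3 or 10 mg/kg followed immediately after acquisition. The 3-min retention trial, with one familiar and one novel object, ran 48 h later. Exploration was hand-scored by a blinded scorer, and NDI = novel/total × 100. n = 10.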

[24] = target: Delta-type opioid receptor (Homo sapiens) (UniProt P41143); assay: Inhibition of opioid delta receptor (unknown origin) at 10 uM relative to control; how it was run: as §1
[25] = target: Beta-3 adrenergic receptor (Homo sapiens) (UniProt P13945); assay: Inhibition of Adrenergic beta3 (unknown origin) at 10 uM relative to control; how it was run: as §4
Homo sapiens [26] = species: Homo sapiens; assay: Inhibition of Ca2+ ATPase (unknown origin) at 10 uM relative to control; how it was run: as §4
Homo sapiens [27] = species: Homo sapiens; assay: Inhibition of NA+/K+ ATPase (unknown origin) at 10 uM relative to control; how it was run: as §3
[28] = target: Beta-1 adrenergic receptor (Homo sapiens) (UniProt P08588); assay: Inhibition of Adrenergic beta1 receptor (unknown origin) at 10 uM relative to control; how it was run: as §4

Chain of Nitric oxide synthase, inducible (Homo sapiens) (P35228 whole entry): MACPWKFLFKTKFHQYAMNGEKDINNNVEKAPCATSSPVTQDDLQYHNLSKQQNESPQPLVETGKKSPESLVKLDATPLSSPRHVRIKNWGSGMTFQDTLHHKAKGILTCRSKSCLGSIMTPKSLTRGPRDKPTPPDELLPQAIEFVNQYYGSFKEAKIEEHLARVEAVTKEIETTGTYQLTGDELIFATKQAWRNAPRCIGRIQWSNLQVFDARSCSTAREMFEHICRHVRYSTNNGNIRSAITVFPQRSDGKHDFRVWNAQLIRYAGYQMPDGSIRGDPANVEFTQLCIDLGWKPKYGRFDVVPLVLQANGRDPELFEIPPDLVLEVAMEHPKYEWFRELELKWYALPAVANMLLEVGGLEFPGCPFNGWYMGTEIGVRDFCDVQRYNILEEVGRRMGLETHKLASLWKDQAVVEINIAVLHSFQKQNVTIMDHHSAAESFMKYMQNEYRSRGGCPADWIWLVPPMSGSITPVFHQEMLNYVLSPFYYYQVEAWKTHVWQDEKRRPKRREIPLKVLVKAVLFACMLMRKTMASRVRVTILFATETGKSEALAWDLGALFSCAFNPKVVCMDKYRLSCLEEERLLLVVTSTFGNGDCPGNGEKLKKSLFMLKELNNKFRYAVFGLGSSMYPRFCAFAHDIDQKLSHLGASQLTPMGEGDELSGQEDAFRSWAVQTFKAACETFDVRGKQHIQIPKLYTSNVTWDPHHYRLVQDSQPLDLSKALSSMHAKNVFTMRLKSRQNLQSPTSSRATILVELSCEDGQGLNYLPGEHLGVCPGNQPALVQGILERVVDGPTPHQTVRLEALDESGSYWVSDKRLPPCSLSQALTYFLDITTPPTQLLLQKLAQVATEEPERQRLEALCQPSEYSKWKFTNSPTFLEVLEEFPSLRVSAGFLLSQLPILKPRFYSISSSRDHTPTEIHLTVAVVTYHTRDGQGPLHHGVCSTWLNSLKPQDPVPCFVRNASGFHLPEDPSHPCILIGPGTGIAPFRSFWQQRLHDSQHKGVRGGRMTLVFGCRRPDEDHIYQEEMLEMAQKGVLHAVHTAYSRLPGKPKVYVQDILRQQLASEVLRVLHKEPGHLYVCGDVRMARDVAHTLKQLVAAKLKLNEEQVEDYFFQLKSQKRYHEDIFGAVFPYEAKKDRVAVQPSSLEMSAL
Chain of Beta-3 adrenergic receptor (Homo sapiens) (P13945 whole entry, looked up): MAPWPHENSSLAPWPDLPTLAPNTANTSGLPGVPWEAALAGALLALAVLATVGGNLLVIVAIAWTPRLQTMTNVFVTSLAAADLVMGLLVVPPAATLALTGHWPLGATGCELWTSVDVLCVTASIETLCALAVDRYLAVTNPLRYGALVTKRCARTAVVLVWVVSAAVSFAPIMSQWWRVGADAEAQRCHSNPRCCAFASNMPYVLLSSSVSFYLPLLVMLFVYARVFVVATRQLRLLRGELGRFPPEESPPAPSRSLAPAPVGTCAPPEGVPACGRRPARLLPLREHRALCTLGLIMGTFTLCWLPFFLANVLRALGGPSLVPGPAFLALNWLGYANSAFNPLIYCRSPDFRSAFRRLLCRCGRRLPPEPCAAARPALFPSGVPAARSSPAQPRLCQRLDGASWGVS
Chain of Neuromedin-K receptor (Homo sapiens) (P29371 whole entry): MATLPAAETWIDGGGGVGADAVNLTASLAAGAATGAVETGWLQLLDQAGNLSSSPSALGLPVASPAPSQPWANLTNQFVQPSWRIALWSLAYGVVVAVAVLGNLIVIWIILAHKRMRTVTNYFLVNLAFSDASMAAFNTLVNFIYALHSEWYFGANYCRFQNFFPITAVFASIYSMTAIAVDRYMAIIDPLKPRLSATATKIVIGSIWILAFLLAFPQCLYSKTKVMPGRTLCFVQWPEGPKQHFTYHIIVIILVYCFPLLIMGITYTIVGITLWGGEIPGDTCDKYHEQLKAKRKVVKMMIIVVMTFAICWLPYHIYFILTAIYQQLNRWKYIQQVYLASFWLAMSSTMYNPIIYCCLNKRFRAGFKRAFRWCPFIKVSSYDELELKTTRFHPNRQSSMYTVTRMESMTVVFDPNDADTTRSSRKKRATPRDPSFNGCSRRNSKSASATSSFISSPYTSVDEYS
Chain of 5-hydroxytryptamine receptor 4 (Homo sapiens) (Q13639 whole entry): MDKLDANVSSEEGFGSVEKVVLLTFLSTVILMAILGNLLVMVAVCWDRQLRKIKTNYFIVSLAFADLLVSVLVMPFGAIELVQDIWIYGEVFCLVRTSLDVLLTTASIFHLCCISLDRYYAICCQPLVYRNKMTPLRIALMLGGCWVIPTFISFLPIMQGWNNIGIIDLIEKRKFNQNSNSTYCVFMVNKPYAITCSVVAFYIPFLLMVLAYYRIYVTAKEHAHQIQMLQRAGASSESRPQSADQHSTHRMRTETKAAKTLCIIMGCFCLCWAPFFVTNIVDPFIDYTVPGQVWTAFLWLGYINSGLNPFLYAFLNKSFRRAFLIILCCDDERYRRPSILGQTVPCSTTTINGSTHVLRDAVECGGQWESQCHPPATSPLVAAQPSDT
Chain of G protein-coupled receptor 52 (A0A8I5ZQK1 whole entry): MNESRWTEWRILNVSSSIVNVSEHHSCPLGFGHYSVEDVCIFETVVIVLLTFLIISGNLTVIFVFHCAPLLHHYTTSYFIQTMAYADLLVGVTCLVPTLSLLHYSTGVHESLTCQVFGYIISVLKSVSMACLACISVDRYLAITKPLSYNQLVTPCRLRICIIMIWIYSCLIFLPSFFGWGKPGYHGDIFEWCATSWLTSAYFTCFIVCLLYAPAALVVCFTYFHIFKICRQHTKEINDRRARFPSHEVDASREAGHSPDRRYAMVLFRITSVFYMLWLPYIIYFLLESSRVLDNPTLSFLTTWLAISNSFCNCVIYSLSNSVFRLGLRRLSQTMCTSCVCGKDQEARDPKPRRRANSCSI
Chain of Coagulation factor X (Homo sapiens) (P00742 41-179 limits assumed): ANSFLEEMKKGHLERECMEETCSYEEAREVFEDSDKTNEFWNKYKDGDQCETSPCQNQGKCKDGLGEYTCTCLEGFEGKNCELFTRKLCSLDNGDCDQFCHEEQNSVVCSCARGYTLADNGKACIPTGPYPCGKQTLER
Chain of Coagulation factor X (Homo sapiens) (P00742 235-488 limits assumed): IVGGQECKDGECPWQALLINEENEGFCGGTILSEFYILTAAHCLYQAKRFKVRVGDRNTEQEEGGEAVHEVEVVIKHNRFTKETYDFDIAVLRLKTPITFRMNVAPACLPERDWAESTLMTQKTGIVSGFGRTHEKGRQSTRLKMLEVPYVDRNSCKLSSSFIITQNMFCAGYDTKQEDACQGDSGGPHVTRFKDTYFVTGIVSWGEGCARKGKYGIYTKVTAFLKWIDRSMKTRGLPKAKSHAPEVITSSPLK
Chain of D(3) dopamine receptor (Homo sapiens) (P35462 whole entry): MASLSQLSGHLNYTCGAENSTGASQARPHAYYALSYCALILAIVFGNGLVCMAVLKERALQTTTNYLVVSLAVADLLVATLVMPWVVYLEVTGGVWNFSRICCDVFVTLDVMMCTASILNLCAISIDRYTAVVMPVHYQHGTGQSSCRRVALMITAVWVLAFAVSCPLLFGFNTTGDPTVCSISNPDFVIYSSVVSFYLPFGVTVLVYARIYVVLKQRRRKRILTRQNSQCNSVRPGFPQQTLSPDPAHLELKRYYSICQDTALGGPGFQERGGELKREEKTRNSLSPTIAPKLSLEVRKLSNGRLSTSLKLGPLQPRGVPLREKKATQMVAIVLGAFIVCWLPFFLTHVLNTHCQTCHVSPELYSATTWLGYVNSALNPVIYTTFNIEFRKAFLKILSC
Chain of Beta-2 adrenergic receptor (Homo sapiens) (P07550 whole entry, looked up): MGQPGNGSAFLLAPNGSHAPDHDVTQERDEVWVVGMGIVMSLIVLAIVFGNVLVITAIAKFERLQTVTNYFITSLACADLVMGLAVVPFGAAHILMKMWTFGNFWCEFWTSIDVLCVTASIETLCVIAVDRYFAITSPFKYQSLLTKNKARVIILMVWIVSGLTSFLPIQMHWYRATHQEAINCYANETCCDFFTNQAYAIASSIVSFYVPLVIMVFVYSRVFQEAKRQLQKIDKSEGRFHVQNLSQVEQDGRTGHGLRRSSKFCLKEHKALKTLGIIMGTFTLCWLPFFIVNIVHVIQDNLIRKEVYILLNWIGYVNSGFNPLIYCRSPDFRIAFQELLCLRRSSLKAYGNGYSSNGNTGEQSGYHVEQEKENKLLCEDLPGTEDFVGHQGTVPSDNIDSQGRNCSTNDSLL
Chain of Histamine H2 receptor (Homo sapiens) (P25021 whole entry): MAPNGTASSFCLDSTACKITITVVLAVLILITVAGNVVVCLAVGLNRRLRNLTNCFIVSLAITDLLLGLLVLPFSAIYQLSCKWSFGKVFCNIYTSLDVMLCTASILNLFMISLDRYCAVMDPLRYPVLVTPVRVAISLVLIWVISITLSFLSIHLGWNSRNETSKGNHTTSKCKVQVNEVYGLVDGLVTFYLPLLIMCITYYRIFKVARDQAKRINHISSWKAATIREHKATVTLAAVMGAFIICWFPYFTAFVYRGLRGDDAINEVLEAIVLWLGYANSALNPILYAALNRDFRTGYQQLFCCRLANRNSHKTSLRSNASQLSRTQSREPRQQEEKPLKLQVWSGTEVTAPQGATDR
Chain of Small conductance calcium-activated potassium channel protein 2 (Homo sapiens) (Q9H2S1 whole entry): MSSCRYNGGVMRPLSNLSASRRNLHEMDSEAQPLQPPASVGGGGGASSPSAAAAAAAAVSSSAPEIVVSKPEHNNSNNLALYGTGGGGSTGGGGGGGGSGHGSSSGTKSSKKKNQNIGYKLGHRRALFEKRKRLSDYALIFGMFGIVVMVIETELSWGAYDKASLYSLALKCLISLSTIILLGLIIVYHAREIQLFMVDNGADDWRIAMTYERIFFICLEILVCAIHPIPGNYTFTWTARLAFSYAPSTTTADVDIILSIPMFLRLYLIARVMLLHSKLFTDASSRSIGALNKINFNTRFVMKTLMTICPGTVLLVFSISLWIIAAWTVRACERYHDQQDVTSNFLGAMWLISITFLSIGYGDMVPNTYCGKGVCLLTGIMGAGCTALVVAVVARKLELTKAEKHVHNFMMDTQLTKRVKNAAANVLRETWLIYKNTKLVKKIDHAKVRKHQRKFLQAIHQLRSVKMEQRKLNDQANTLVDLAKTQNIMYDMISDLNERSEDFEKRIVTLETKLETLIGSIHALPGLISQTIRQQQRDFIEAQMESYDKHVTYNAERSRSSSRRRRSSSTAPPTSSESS

Q: `Cc1cc(-n2nc(Cc3cc(F)cc(C(F)(F)F)c3)nc2C)ccc1C(N)=O` [TP-024] was tested. Which inhibition [1] did it give?
A: 20%

Q: What about the inhibition [2] of the same compound?
A: 4%

Q: And the EC50 [3]?
A: 151 nM

Q: What about the Activity (Mus musculus [4]) of the same compound?
A: Active

Q: What about the inhibition [5] of the same compound?
A: -4%

Q: What about the Activity (Mus musculus [6]) of the same compound?
A: Active

Q: And the inhibition at 10 µM [7]?
A: 26%

Q: And the inhibition (Homo sapiens [8])?
A: -1%

Q: What about the Activity [9] of the same compound?
A: Active

Q: What about the inhibition [10] of the same compound?
A: 7%

Q: What about the inhibition [11] of the same compound?
A: -5%

Q: And the inhibition [12]?
A: 10%

Q: What about the inhibition [13] of the same compound?
A: 5%

Q: And the inhibition [14]?
A: 8%

Q: What about the inhibition [15] of the same compound?
A: 17%

Q: And the inhibition [16]?
A: 0%

Q: And the inhibition at 10 µM [17]?
A: 6%

Q: What about the inhibition [18] of the same compound?
A: -1%

Q: What about the inhibition [19] of the same compound?
A: 6%

Q: What about the inhibition [20] of the same compound?
A: 2%

Q: What about the inhibition [21] of the same compound?
A: 9%

Q: And the inhibition [22]?
A: 11%

Q: What about the Activity (Mus musculus [23]) of the same compound?
A: inactive

Q: And the Activity (Rattus norvegicus)?
A: Active

Q: And the inhibition [24]?
A: 4%

Q: And the inhibition [25]?
A: 0%

Q: What about the inhibition (Homo sapiens [26]) of the same compound?
A: -1%

Q: And the inhibition (Homo sapiens [27])?
A: -2%

Q: And the inhibition [28]?
A: -1%
